Columns and labels:
[1] = Elimination half life in rat at 5 mg/kg, po; type: ADME, organism-based; parameters: dose 5 mg/kg, route oral; conditions: in vivo
Summary of the method: (§1)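 Rodents dosed by oral gavage at 5 mg/kg in oleic oil solution (0.1 mL mice, 1 mL rats). Whole blood (10 μL) sampled at 0, 0.5, 1, 2, 4, 6, 8 and 24 h and analysed by LC/MS/MS. Elimination t1/2 (min) from noncompartmental fit of concentration-time data, averaged over at least three animals.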

[2] = Stability in human liver S9 fraction at 100 uM after 1 hr; type: ADME, subcellular; conditions: read-out: Stability
Summary of the method: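 Human liver microsomes (0.125 mg protein) or S9 (0.056 mg) in 0.1 M sodium phosphate pH 7.4, preincubated 5 min at 37°C. Compound added from 100 μM stock (final 1.0 μM). Started with NADPH-generating system (NADP, glucose 6-phosphate, G6PDH, MgCl₂), shaken 60 min at 37°C, stopped with cold ethanol with internal standard. Percent remaining vs 0-min ethanol-quenched control.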

[3] = Partition coefficient, log P of the compound; type: physicochemical; conditions: octanol/water
[4] = Stability in human liver microsomes at 100 uM after 1 hr; type: ADME, Microsome; conditions: read-out: Stability
[5] = Elimination half life in dog at 0.3 mg/kg, po; type: ADME, organism-based, Canis lupus familiaris; parameters: dose 0.3 mg/kg, route oral; conditions: in vivo
Summary of the method: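 Oral gavage at 0.3 mg/kg in 3 ml tristerate at body temperature. Plasma assayed by LC/MS/MS. t1/2 from noncompartmental fit, minutes, at least three animals.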

[6] = Elimination half life in mouse at 5 mg/kg, po; type: ADME, organism-based; parameters: dose 5 mg/kg, route oral; conditions: in vivo; summary of the method: as §1

Row | half-life [1] [h] | remaining at 1 h, 100 µM [2] [%] | logP [3] | remaining at 1 h, 100 µM [4] [%] | half-life [5] [h] | half-life [6] [h] | Compound
1 |  | 5 |  | 32 |  |  | CCOCCOCCOCCCCCCC(=O)NC12CC3CC(CC(C3)C1)C2
2 |  |  |  | 5 |  |  | CCOCCOCCOCCCCCNC(=O)CC12CC3CC(CC(C3)C1)C2
3 |  |  |  | 12 |  |  | CCCC(C)COCCCCCNC(=O)NC12CC3CC(CC(C3)C1)C2 (stereo unspecified)
4 |  |  |  | 6.8 |  |  | CCCOCCCOCCCCCNC(=O)NC12CC3CC(CC(C3)C1)C2
5 |  |  |  | 21 |  |  | CCc1ccc(OCCOCCOCCCCCNC(=O)NC23CC4CC(CC(C4)C2)C3)cc1
6 | 3.33 | 34 | 2.4 | 89 | 1.5 | 0.25 | O=C(NCCCCCOCCCN1CCOCC1)NC12CC3CC(CC(C3)C1)C2
7 |  | 12 |  | 42 |  |  | CS(=O)(=O)NCCOCCOCCCCCNC(=O)NC12CC3CC(CC(C3)C1)C2
8 | 1.83 | 81 | 2.2 | 92 | 2.17 | 1.33 | O=C(NC1CCC(OCCCN2CCOCC2)CC1)NC12CC3CC(CC(C3)C1)C2 (stereo unspecified)
9 |  | 97 | 2.9 | 93 | 2.17 |  | O=C(Nc1ccc(OCCCN2CCOCC2)cc1)NC12CC3CC(CC(C3)C1)C2
10 |  |  |  | 12 |  |  | CCCCC(C)OCCCCCNC(=O)NC12CC3CC(CC(C3)C1)C2 (stereo unspecified)
11 |  | 9 |  | 56 |  |  | CCOCCOCCOc1cccc(NC(=O)NC23CC4CC(CC(C4)C2)C3)c1

Second part, the compound before the results:

Row | Compound | half-life [1] [h] | remaining at 1 h, 100 µM [2] [%] | logP [3] | remaining at 1 h, 100 µM [4] [%] | half-life [5] [h] | half-life [6] [h]
12 | CCOCCOCCOCCCCCNC(=O)NC12CC3CC(CC(C3)C1)C2 | 0.65 | 11 | 3.6 | 30 | 3 | 
13 | CCOCCOCCOC1CCC(NC(=O)NC23CC4CC(CC(C4)C2)C3)CC1 (stereo unspecified) | 2.5 | 79 | 2.9 | 91 | 1.5 | 2.67
14 | CCCCOCCCCCNC(=O)NC12CC3CC(CC(C3)C1)C2 |  |  | 5 | 25 | 2.17 | 
15 | CCCOCCCCOCCCCCNC(=O)NC12CC3CC(CC(C3)C1)C2 |  |  |  | 7.5 |  | 
16 | COCCOCCOCCOCCCCCNC(=O)NC12CC3CC(CC(C3)C1)C2 |  | 14 |  | 54 |  | 
17 | CS(=O)(=O)NCCCCCOCCCCCNC(=O)NC12CC3CC(CC(C3)C1)C2 |  |  |  | 59 |  | 
18 | O=C(NCCCCCOCCOCCOCC(F)(F)F)NC12CC3CC(CC(C3)C1)C2 |  | 1.1 |  | 39 |  | 
19 | CCOCCOCCOc1ccc(NC(=O)NC23CC4CC(CC(C4)C2)C3)cc1 | 9.67 | 70 | 3.9 |  | 5.33 | 
20 | CCCCCOC1CCC(NC(=O)NC23CC4CC(CC(C4)C2)C3)CC1 (stereo unspecified) | 2 |  | > 5 | 22 | 2 | 2.83

Source: ChEMBL document CHEMBL1148831, “1,3-disubstituted ureas functionalized with ether groups are potent inhibitors of the soluble epoxide hydrolase with improved pharmacokinetic properties” (J Med Chem, 2007)
